hERG rescue – shields human hERG channel from block by proarrhythmic agents | 0.51% of 310,000 active | CHO-hERG, FluxOR thallium flux, dofetilide IC70 present | activation (rescue from dofetilide block), less the hit threshold, % at 10 µM | Q12809 | AID 1511;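 active = activation above the mean of controls blocked by dofetilide plus 5 SD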;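 also: thallium influx through hERG after potassium depolarization seen as dye fluorescence rise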
Target sequence (Q12809 whole entry, looked up): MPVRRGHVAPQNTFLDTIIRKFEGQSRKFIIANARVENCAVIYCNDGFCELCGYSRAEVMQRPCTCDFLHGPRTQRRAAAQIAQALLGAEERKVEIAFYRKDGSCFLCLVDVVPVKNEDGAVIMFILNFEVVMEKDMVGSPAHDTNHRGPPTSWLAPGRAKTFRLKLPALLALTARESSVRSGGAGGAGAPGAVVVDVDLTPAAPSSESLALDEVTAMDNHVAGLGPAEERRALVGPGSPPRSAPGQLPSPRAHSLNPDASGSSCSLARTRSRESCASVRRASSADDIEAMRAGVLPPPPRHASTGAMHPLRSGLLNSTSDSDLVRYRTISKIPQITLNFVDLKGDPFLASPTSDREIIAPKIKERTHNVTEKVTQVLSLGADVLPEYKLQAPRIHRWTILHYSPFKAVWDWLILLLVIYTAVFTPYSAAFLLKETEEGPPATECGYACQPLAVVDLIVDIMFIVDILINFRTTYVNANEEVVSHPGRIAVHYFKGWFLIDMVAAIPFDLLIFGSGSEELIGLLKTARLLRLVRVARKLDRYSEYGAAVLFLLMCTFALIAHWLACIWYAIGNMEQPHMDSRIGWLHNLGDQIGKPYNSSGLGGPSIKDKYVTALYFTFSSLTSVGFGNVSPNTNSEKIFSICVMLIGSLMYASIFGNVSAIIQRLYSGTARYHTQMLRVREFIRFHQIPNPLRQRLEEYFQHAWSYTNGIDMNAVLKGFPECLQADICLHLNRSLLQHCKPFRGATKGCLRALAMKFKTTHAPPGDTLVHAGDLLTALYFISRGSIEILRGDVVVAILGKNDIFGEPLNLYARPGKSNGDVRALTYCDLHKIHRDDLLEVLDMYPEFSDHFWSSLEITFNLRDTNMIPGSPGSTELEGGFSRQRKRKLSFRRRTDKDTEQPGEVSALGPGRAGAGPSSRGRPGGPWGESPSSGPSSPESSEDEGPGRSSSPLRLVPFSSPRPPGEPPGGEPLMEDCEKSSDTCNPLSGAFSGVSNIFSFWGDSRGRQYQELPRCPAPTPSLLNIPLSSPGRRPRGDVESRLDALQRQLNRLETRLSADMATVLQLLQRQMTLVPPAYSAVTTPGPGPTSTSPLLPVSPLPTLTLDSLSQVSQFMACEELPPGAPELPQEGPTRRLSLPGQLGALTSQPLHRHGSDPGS
PHOSPHO1 inh – PHOSPHO1 (human) inhibition; recombinant PHOSPHO1, absorbance phosphatase assay; inhibition, % at 13.3 µM; 1.1% of 290,000 active; in the data active = inhibition above about 60%
KCNQ1 inh – blocks the human KCNQ1 potassium channel | CHO-K1 KCNQ1, FluxOR thallium flux fluorescence; hits give high values | B-score at 10 µM | 1.3% of 310,000 active | AID 2642;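 active = compounds whose thallium flux B-score, printed positive for inhibition, exceeds three library SD while starting fluorescence stays within three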;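 also: channel opened by potassium depolarization with thallium stimulus after 20 min compound exposure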
KCNQ1 act – potentiates or activates the human KCNQ1 potassium channel; B-score at 10 µM; 0.35% of 310,000 active; CHO-K1 KCNQ1, thallium flux FluxOR fluorescence; hits give high values; P51787;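 active = fluorescence ratio B-score, a plate-corrected score, at least three library SD, with initial intensity B-score within 5 SD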
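Assay system: CHO-K1 cells stably expressing KCNQ1. Medium: assay buffer for compound exposure, DMSO matched across wells. Timing: 37 °C overnight plating, 90-min dark dye load, 20-min compound pretreatment. Signal: kinetic FluxOR fluorescence, 10 s baseline plus 110 s post-stimulus.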
KCNK9 block – human KCNK9 channel inhibition; Q9NPC2; HEK293 KCNK9, FluxOR thallium flux fluorescence; hits give low values; B-score at 10 µM; 1.2% of 310,000 active;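 active = ratio B-score over 3 SD below the library mean, with starting fluorescence within 5 SD of its mean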;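 also: negative B-score means less thallium flux so channel inhibition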
KCNK3 inh – human KCNK3 channel inhibition, primary screen; O14649; CHO-KCNK3 thallium flux, FluxOR fluorescence; hits give low values; B-score at 10 µM; 0.84% of 340,000 active; AID 602410;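 active = B-score under library mean minus 4 SD, starting fluorescence ratio at most library mean plus 5 SD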;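 also: more negative B-score means stronger inhibition of thallium flux through KCNK3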
Hits are given with their value; - = inactive; . = not tested or not shown. In the library only some 4% were active in any assay of this set; here they are far more common.

SMILES	hERG rescue	PHOSPHO1 inh	KCNQ1 inh	KCNQ1 act	KCNK9 block	KCNK3 inh
O=C(c1ccc2c3c(cccc13)CC2)C1CCCN(C(=O)c2ccc(=O)[nH]c2)C1 (centres undefined)	-	-	-	-	-	-
CC(=O)Nc1nc(=S)ss1	-	79	-	-	-	-
C=CCn1c(SCC(C)=O)nc2scc(-c3ccc(C)o3)c2c1=O	-	-	-	-	-	-
CCc1ccc(-n2c(SCC(=O)c3ccc4c(c3)NC(=O)CO4)nc3ccccc3c2=O)cc1	-	60.0	-	-	-	-
CC(C)(C)OC(=O)COc1cc(OCC(=O)OC(C)(C)C)c2c(=O)cc(-c3ccccc3)oc2c1	.	-	.	.	.	-9.1
O=C1NC(=Nc2cccnc2)S/C1=C/c1ccc(F)cc1	-	-	-	-	-	-
CC(C)(C)c1ccc(-c2n[nH]c(=S)n2C2CCCC2)cc1	-	91	-	-	-	-
CN1CCN(C=NC2=NN(c3cccc(C(F)(F)F)c3)CC2)CC1	-	-	-	-	-	-
Cn1c(CC(=O)Nc2ccccc2)n[nH]c1=S	-	60	-	-	-	-
O=C1c2ccccc2CC1Sc1nnc(-c2ccccn2)o1 (centres undefined)	-	69.4	-	-	-	-
COc1ccccc1OCCn1c(=O)oc2ccc(C)cc21	-	-	-	-	-	-
COc1ccccc1C(=O)OCC(=O)NC(=O)NCc1ccccc1	-	-	-	-	-	-
COc1cc(-c2nnc3sc(Cc4ccccc4)nn23)cc(OC)c1OC	-	70	-	-	-	-
Cc1ccc(S(=O)(=O)n2nccc2-c2c(-c3ccccc3)noc2C)cc1	-	-	-	-	-7.2	-
Cc1ccc(NC(=O)C/C(N)=N/O)cc1C	-	69	-	-	-	-
C#CCSc1nnc(CSc2nc3ccccc3s2)n1-c1ccccc1	-	75.7	-	-	-	-
CCN1/C(=C/C(C)=C/c2sc3ccccc3[n+]2CC)Sc2ccccc21	-	-	-	-	-	-14.7
Cc1ccc(-c2csc3nc[nH]c(=S)c23)cc1C	55.9	-	-	24	-	-
CCn1c(CCC(=O)N(C)CC(=O)Nc2cccc(F)c2)nc2cc(S(=O)(=O)N(C)C)ccc21	-	.	-	-	-	-
Cc1cccc(CN2CCN(c3ncccn3)CC2)c1	-	.	-	-	-	-
CC(=O)Nc1ccc(OCC(=O)N2CCc3ccccc3C2)cc1	-	-	-	-	-	-
Cc1ccccc1NC(=O)CCN1CCN(Cc2ccccc2)CC1	-	-	-	-	-	-
COc1cc(/C=C2/C(=O)N(c3cccc(Br)c3)N=C2C)cc(OC)c1O	-	-	8	-	-	-
CCN(CC)C(=O)Cn1cc(C(=O)C(=O)N2CC=C(c3ccccc3)CC2)c2ccccc21	37.9	-	-	-	-	-
Nc1c(C(=O)c2ccccc2)sc2nsc(SCCN3CCOCC3)c12	-	60.8	-	-	-	-
SMILES	hERG rescue	PHOSPHO1 inh	KCNQ1 inh	KCNQ1 act	KCNK9 block	KCNK3 inh
c1ccc(-c2noc(CSc3nnc(Cc4cccs4)n3-c3ccccc3)n2)cc1	-	-	-	-	-	-
O=C(N/N=C/c1ccc2ncccc2c1)c1ccco1	-	-	6	-	-	-
COc1cccc(C(=O)N/N=C/C(Br)=C/c2ccccc2)c1	-	-	-	-	-8.1	-
CCc1cc(C(=O)N2CCOCC2)c(NC2=NS(=O)(=O)c3ccccc32)s1	-	84	-	-	-	-
COc1cccc(-n2c(COc3ccc(C)cc3)nnc2SCC(N)=O)c1	-	-	-	-	-	-
O=C1c2cccc3c([N+](=O)[O-])ccc(c23)C(=O)N1c1nccs1	-	97	-	-	-	-
Cc1cc(C)c(-n2[nH]nnc2=S)c(C)c1	-	-	-	-	-	-
Clc1ccccc1-c1nnc2sc(-c3ccc4c(c3)OCO4)nn12	-	79	-	-	-	-
N#Cc1c(Sc2ncc(C(F)(F)F)cc2Cl)nsc1C/C=N\OCc1c(F)cccc1Cl	-	79	-	-	-	-
CC1C(=O)C(C)C(c2ccc(Cl)cc2)NC1c1ccc(Cl)cc1 (centres undefined)	-	.	7	-	-	-
CC(=O)c1cn(CCOc2ccccc2C)c2ccccc12	-	-	-	-	-	-
Cn1cc([N+](=O)[O-])c(C(=O)N/N=C\c2c[nH]c3ccccc23)n1	-	-	-	-	-	-
COc1ccc(-n2c(COc3ccccc3)nnc2SCC(N)=O)cc1	-	72	-	-	-	-
Cn1c(CSCc2ccc(Cl)cc2)nnc1SCC(=O)Nc1nc2ccccc2s1	-	73.3	-	-	-	-
Cc1ccc(CN(C(=O)COc2ccc(C)c(C)c2)C2CCS(=O)(=O)C2)o1 (centres undefined)	-	-	-	-	-	-
O=C(CC1SC(N2CCCCC2)=NC1=O)Nc1cccc(C(=O)NCc2ccccc2)c1 (centres undefined)	.	.	.	.	.	-
O=C(Nc1ccc(Br)cc1Cl)Nn1cnnc1	6.2	-	-	-	-	-
COc1ccc(N(C)C(=O)c2ccc3c(Cl)c4c(nc3c2)CCCC4)c(OC)c1	-	-	-	-	-	-
Cc1nc(CSc2nnc(N)s2)cs1	-	-	-	-	-	-
COc1cccc(NC(=S)NNC(=O)Cn2nc(C(F)(F)F)cc2C)c1	-	-	-	-	-	-
Clc1ccccc1-c1nnc2sc(CCc3ccccc3)nn12	-	63	-	-	-	-
COc1ccc(C(=O)OCc2ccccc2F)cc1S(=O)(=O)N1CCCC1	.	.	.	.	.	-
O=C(CN1C(=O)C2C3C=CC(C3)C2C1=O)OCC(=O)c1ccccc1 (centres undefined)	-	-	-	-	-	-
COc1ccc(CCn2c(S)nc3ccccc3c2=O)cc1	-	-	-	8	-	-
CCOC(=O)c1cc(C#N)c(Oc2cccc(C(F)(F)F)c2)nc1-c1ccccc1	-	-	6	-	-	-
SMILES	hERG rescue	PHOSPHO1 inh	KCNQ1 inh	KCNQ1 act	KCNK9 block	KCNK3 inh
C/C(=N\NC(=O)c1cc2ccccc2cc1O)c1cc2ccccc2o1	55	-	-	138	-	-
O=C(Nc1nc2c(c(=O)[nH]1)CCCC2)C1CC1	-	-	-	-	-	-
COc1ccc(C2NC(c3ccc(OC)cc3)C(C)C(=O)C2C)cc1 (centres undefined)	-	.	-	-	-	-
COc1ccc(C2C(C(=O)c3ccc(C)o3)=C(O)C(=O)N2c2cc(C)on2)cc1OC (centres undefined)	-	60	-	-	-	-
CSc1ccc(CN(C)C(=O)C(Cc2ccccc2)NC(=O)c2ccccc2)cc1 (centres undefined)	-	-	-	-	-	-
CC1CC(C)CN(c2ccc(-n3cnnn3)cc2[N+](=O)[O-])C1 (centres undefined)	-	60.1	-	-	-	-
COc1nc(NCCc2ccc(OC)c(OC)c2)nc(Nc2ccccc2)n1	-	62	-	-	-	-
COc1ccc(NC(=O)CSC2=C(C#N)C(c3ccco3)C(C(=O)Nc3nc4ccccc4s3)=C(C)N2)cc1 (centres undefined)	-	.	-	-	-	-

High-throughput results deposited in PubChem BioAssay by several laboratories.
